ChEMBL document CHEMBL3875206, “Design, synthesis and biological evaluation of 4'-aminochalcone-rivastigmine hybrids as multifunctional agents for the treatment of Alzheimer's disease” (Bioorg Med Chem, 2017)

Key:
Acetylcholinesterase = Acetylcholinesterase (Electrophorus electricus, UniProt O42275); assay: Inhibition of electric eel AChE using acetylthiocholine iodide as substrate incubated for 15 mins by Ellman's method
Summary of the method: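 Ellman spectrophotometric assay: electric eel AChE 0.05 U/mL final, acetylthiocholine iodide 1 mmol/L, phosphate buffer pH 8.0, range of compound concentrations.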

[1] = Inhibition of rat serum BuChE at 50 uM using butyrylthiocholine iodide as substrate incubated for 15 mins by Ellman's method relative to control; details: 0.25 h
Summary of the method: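 Ellman method with 25% rat serum as BuChE source, butyrylthiocholine iodide 1 mmol/L, phosphate buffer pH 7.4, absorbance at 405 nm. Compounds tested at 50 µM. […] Triplicate wells.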

[2] = Antioxidant activity assessed as trolox equivalents of AAPH radical scavenging activity at 5 uM preincubated for 15 mins followed by AAPH addition measured every 60 sec for 90 mins by ORAC-FL assay; format: functional
Summary of the method: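 Peroxyl radicals generated by AAPH (12 mM final) at 37 °C in phosphate buffer pH 7.4 with fluorescein (150 nM final). Sample and fluorescein were preincubated 15 min before AAPH addition. Fluorescence (ex 485/em 535 nm) was read every 60 s for 90 min.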

[3] = target: Amyloid-beta precursor protein (Homo sapiens) (UniProt P05067); assay: Inhibition of self-induced aggregation of amyloid beta (1-42) (unknown origin) at 25 uM after 24 hrs by thioflavin T fluorescence-based fluorimetric method relative to control
Chain of Amyloid-beta precursor protein (Homo sapiens) (P05067 whole entry): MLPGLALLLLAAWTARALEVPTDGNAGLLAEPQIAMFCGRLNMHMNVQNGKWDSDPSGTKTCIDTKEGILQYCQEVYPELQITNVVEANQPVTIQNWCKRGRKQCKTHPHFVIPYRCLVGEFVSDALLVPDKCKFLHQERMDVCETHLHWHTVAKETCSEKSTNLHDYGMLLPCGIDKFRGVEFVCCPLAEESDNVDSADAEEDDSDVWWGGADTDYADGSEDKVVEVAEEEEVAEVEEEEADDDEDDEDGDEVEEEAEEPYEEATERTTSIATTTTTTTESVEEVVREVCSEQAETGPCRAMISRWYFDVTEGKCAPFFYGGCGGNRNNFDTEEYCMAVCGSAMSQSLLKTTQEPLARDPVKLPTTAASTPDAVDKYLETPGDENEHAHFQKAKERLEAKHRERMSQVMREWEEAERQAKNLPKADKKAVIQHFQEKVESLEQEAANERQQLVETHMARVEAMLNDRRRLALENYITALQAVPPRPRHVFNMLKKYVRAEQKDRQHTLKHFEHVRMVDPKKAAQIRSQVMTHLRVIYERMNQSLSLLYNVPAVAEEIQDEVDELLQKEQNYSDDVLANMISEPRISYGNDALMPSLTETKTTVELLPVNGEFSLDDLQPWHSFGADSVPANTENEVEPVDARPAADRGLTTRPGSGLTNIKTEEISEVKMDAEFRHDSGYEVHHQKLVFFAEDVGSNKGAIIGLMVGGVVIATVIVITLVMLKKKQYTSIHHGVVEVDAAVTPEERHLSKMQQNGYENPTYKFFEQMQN
Summary of the method: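 Aβ1-42 was pretreated in HFIP, dried and stocked in DMSO. Aβ1-42 (25 µM final) was incubated with compound (25 µM final) in 50 mM phosphate buffer pH 7.4 at 37 °C for 24 h. 5 µM ThT in 50 mM glycine-NaOH pH 8.5 was then added. Fluorescence was read at ex 446/em 490 nm. Inhibition = (1−IFi/IFc)×100 after background subtraction, in triplicate.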

[4] = Inhibition of Cu2+-mediated aggregation of amyloid beta (1-42) (unknown origin) at 25 uM after 24 hrs by thioflavin T fluorescence-based fluorimetric method relative to control; format: functional
Summary of the method: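 HFIP-pretreated Aβ1-42 (25 µM) was incubated with Cu2+ (25 µM), with or without compound (25 µM final), in 20 mM HEPES/150 mM NaCl pH 6.6 at 37 °C for 24 h. 5 µM ThT in 50 mM glycine-NaOH pH 8.5 was then added. Fluorescence was read at ex 446/em 490 nm. Percent inhibition was taken versus no-inhibitor control after background subtraction, in triplicate.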

[5] = target: T1, Amine oxidase [flavin-containing] A (Homo sapiens, UniProt P21397); assay: Inhibition of recombinant human MAO-A expressed in baculovirus infected High 5 insect cells at 10 uM using kynuramine as substrate incubated for 30 mins by spectrofluorometric method relative to control; details: 0.5 h
T1 sequence (P21397 whole entry): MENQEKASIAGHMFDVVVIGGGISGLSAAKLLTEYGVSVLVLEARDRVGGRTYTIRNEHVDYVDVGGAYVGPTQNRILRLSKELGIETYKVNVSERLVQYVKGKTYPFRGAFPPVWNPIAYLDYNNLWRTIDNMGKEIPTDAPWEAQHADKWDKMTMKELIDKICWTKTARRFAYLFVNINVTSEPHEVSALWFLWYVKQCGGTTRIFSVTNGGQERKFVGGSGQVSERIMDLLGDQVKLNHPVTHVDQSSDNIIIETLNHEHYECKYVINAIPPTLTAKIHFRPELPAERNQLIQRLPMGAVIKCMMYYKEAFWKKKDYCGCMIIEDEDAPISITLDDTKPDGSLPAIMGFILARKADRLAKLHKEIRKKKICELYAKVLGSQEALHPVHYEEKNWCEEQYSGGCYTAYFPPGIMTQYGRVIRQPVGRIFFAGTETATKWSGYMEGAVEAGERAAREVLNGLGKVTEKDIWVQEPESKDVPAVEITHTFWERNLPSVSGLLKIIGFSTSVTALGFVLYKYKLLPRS
Summary of the method: (§1)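 Recombinant human MAO-A or MAO-B (7.5 µg/mL) with kynuramine substrate in 100 mM potassium phosphate pH 7.4 (KCl-isotonic), <4% DMSO, 30 min at 37 °C. Stopped with 2 N NaOH. 4-Hydroxyquinoline was measured fluorometrically (ex 310/em 400 nm) against a calibration curve. Single-point inhibition at 10 µM. IC50 from six-concentration sigmoidal curves, triplicate. SI = IC50(MAO-A)/IC50(MAO-B).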

[6] = target: T2, Amine oxidase [flavin-containing] B (Homo sapiens, UniProt P27338); assay: Inhibition of recombinant human MAO-B expressed in baculovirus infected High 5 insect cells 10 uM using kynuramine as substrate incubated for 30 mins by spectrofluorometric method relative to control; details: 0.5 h; summary of the method: as §1
T2 sequence (P27338 whole entry): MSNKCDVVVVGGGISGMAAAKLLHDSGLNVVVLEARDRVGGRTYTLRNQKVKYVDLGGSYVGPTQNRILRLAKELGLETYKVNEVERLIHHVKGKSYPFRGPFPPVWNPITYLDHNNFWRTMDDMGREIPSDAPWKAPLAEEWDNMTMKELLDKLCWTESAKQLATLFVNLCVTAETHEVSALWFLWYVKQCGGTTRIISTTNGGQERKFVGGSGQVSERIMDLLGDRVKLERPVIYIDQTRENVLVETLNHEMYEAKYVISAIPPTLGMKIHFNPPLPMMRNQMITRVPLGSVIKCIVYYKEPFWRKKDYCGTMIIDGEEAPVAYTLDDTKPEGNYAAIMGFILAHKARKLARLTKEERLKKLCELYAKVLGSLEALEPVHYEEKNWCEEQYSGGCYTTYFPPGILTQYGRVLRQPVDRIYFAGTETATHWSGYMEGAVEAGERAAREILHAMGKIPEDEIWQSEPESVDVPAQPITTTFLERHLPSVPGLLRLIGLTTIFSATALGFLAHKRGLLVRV

[7] = target: T2, Amine oxidase [flavin-containing] B; assay: Inhibition of recombinant human MAO-B expressed in baculovirus infected High 5 insect cells using kynuramine as substrate incubated for 30 mins by spectrofluorometric method; format: cell-based
Homo sapiens = species: Homo sapiens; assay: Selectivity index, ratio of IC50 for recombinant human MAO-A expressed in baculovirus infected High 5 insect cells to IC50 for recombinant human MAO-B expressed in baculovirus infected High 5 insect cells
Summary of the method: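 Recombinant human MAO-A or MAO-B (7.5 µg/mL) with kynuramine substrate in 100 mM potassium phosphate pH 7.4 (KCl-isotonic), <4% DMSO, 30 min at 37 °C. Stopped with 2 N NaOH. Single-point inhibition at 10 µM. IC50 from six-concentration sigmoidal curves, triplicate. SI = IC50(MAO-A)/IC50(MAO-B).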

Chain of Acetylcholinesterase (O42275 whole entry): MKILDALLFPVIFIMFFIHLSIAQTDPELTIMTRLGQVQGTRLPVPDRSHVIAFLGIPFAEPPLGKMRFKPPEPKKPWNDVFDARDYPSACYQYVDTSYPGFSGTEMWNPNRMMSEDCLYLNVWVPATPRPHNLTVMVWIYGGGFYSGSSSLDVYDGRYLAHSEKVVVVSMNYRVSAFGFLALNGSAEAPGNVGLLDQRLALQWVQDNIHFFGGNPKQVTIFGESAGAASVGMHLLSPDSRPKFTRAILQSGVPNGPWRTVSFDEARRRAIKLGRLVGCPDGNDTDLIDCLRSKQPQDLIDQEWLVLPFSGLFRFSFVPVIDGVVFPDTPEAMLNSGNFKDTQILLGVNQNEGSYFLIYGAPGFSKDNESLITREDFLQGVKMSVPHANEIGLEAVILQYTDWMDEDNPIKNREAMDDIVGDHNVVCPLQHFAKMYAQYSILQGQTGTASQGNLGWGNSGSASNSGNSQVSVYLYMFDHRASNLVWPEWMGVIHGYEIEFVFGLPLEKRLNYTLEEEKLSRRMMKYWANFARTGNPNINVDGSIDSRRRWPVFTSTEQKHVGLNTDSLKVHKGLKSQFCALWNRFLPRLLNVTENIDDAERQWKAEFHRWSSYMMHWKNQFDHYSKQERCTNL

CN(C)c1ccc(/C=C/C(=O)c2ccc(OC(=O)N3CCN(Cc4ccccc4)CC3)cc2O)cc1
IC50 (Acetylcholinesterase): 21.4 µM
inhibition (INH) [1]: < 10%
Activity [2]: 3.51 µMequiv/µM
inhibition [3]: 89.4%
inhibition [4]: 94.2%
inhibition at 10 µM [5]: 42.1%
inhibition at 10 µM [6]: 41.6%

CN(C)c1ccc(/C=C/C(=O)c2ccc(OC(=O)N3CCOCC3)cc2O)cc1
IC50 (Acetylcholinesterase): 8.01 µM
inhibition (INH) [1]: < 10%
Activity [2]: 2.04 µMequiv/µM
inhibition [3]: 83.6%
inhibition [4]: 79.7%
inhibition at 10 µM [5]: 34.6%
inhibition at 10 µM [6]: 42.3%

COc1cc(/C=C/C(=O)CC(=O)/C=C/c2ccc(O)c(OC)c2)ccc1O
inhibition [4]: 67.2%

CN(C)c1ccc(/C=C/C(=O)c2ccc(OC(=O)N3CCCC3)cc2OC(=O)N2CCCC2)cc1
IC50 (Acetylcholinesterase): 30 µM
inhibition (INH) [1]: < 10%
Activity [2]: 2.45 µMequiv/µM
inhibition [3]: 48%
inhibition [4]: 26.3%
inhibition at 10 µM [5]: 25.2%
inhibition at 10 µM [6]: 34.6%

CN(C)c1ccc(/C=C/C(=O)c2ccc(OC(=O)N3CCOCC3)cc2OC(=O)N2CCOCC2)cc1
IC50 (Acetylcholinesterase): 58 µM
inhibition (INH) [1]: < 10%
Activity [2]: 1.85 µMequiv/µM
inhibition [3]: 33.3%
inhibition [4]: 41.4%
inhibition at 10 µM [5]: 15%
inhibition at 10 µM [6]: 40.2%

O=C(/C=C/c1ccc(N2CCCCC2)cc1)c1ccc(OC(=O)N2CCCC2)cc1O
IC50 (Acetylcholinesterase): 10.6 µM
inhibition (INH) [1]: < 10%
Activity [2]: 1.2 µMequiv/µM
inhibition [3]: 57.2%
inhibition [4]: 59.8%
IC50 [7]: 0.78 µM
inhibition at 10 µM [5]: 19.6%

O=C(/C=C/c1ccc(N2CCCC2)cc1)c1ccc(OC(=O)N2CCCC2)cc1O
IC50 (Acetylcholinesterase): 14.1 µM
inhibition (INH) [1]: < 10%
Activity [2]: 0.35 µMequiv/µM
inhibition [3]: 44.4%
inhibition [4]: 48.9%
IC50 [7]: 0.71 µM
inhibition at 10 µM [5]: 15.2%

CN(C)c1ccc(/C=C/C(=O)c2ccc(OC(=O)N3CCCCC3)cc2O)cc1
IC50 (Acetylcholinesterase): 6.9 µM
inhibition (INH) [1]: < 10%
Activity [2]: 2.51 µMequiv/µM
inhibition [3]: 70.2%
inhibition [4]: 73.9%
inhibition at 10 µM [5]: 27.8%
inhibition at 10 µM [6]: 31.1%

CN(C)C(=O)Oc1ccc(C(=O)/C=C/c2ccc(N(C)C)cc2)c(OC(=O)N(C)C)c1
IC50 (Acetylcholinesterase): > 100 µM
inhibition (INH) [1]: < 10%
Activity [2]: 2.16 µMequiv/µM
inhibition [3]: 34.7%
inhibition [4]: 56.2%
inhibition at 10 µM [5]: 34.6%
inhibition at 10 µM [6]: 5.1%

CCN(CC)C(=O)Oc1ccc(C(=O)/C=C/c2ccc(N(C)C)cc2)c(O)c1
IC50 (Acetylcholinesterase): 17.2 µM
inhibition (INH) [1]: < 10%
Activity [2]: 2.2 µMequiv/µM
inhibition [3]: 76.7%
inhibition [4]: 49%
IC50 [7]: 3.5 µM
inhibition at 10 µM [5]: 24.4%

CN(C)c1ccc(/C=C/C(=O)c2ccc(OC(=O)N3CCCCC3)cc2OC(=O)N2CCCCC2)cc1
IC50 (Acetylcholinesterase): 32.4 µM
inhibition (INH) [1]: < 10%
Activity [2]: 2.41 µMequiv/µM
inhibition [3]: 38%
inhibition [4]: 23.8%
inhibition at 10 µM [5]: 17%
inhibition at 10 µM [6]: 30.1%

CCN(C)C(=O)Oc1ccc(C(=O)/C=C/c2ccc(N(C)C)cc2)c(O)c1
IC50 (Acetylcholinesterase): 14.3 µM
inhibition (INH) [1]: < 10%
Activity [2]: 3.14 µMequiv/µM
inhibition [3]: 98%
inhibition [4]: 88%
IC50 [7]: 2.1 µM
inhibition at 10 µM [5]: 25.9%
Ratio IC50 (Homo sapiens): > 4.76

CCN(CC)c1ccc(/C=C/C(=O)c2ccc(OC(=O)N3CCCC3)cc2O)cc1
IC50 (Acetylcholinesterase): 11.7 µM
inhibition (INH) [1]: < 10%
Activity [2]: 1.02 µMequiv/µM
inhibition [3]: 67.8%
inhibition [4]: 67.1%
IC50 [7]: 6.7 µM
inhibition at 10 µM [5]: 21%

O=C(/C=C/c1ccc(N2CCOCC2)cc1)c1ccc(OC(=O)N2CCCC2)cc1O
IC50 (Acetylcholinesterase): 63.5 µM
inhibition (INH) [1]: < 10%
Activity [2]: 0.51 µMequiv/µM
inhibition [3]: 44.4%
inhibition [4]: 48.9%
IC50 [7]: 0.71 µM
inhibition at 10 µM [5]: 15.2%
Ratio IC50 (Homo sapiens): > 14.1

CN1CCN(C(=O)Oc2ccc(C(=O)/C=C/c3ccc(N(C)C)cc3)c(O)c2)CC1
IC50 (Acetylcholinesterase): 11.9 µM
inhibition (INH) [1]: < 10%
Activity [2]: 2.08 µMequiv/µM
inhibition [3]: 87.9%
inhibition [4]: 75.5%
inhibition at 10 µM [5]: 49.5%
inhibition at 10 µM [6]: 25.1%

CCN1CCN(C(=O)Oc2ccc(C(=O)/C=C/c3ccc(N(C)C)cc3)c(O)c2)CC1
IC50 (Acetylcholinesterase): 8.62 µM
inhibition (INH) [1]: < 10%
Activity [2]: 2.54 µMequiv/µM
inhibition [3]: 83.2%
inhibition [4]: 89.2%
inhibition at 10 µM [5]: 42.5%
inhibition at 10 µM [6]: 30%
